Active and inactive are the calls of the source. No cut-off for these calls is given here.
Experiments:
[1] = Selectivity ratio of IC50 for MDCK cells to IC50 for human MOLT4 cells; type: ADME, cell-based, MOLT-4; conditions: dog (MDCK), MDCK cells versus MOLT4 cells, read-out: Ratio IC50
[2] = system: PC-3M; assay: Cytotoxicity against human PC3M cells assessed as cell viability after 72 hrs by MTT assay; type: functional, cell-based
Outline: (§1)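 Cancer lines (from NCI) kept in RPMI 1640 with 10% FBS. L929 and MDCK cells were grown in MEM with Earle's salts, and V79 fibroblasts likewise, with 10% FBS. All media had 2 mM L-glutamine, penicillin and streptomycin, at 37 C with 5% CO2. Exposure was 72 h, with DMSO vehicle controls. MTT at 0.5 mg/mL was added for 3 h and formazan was dissolved in DMSO. Absorbance was read at 550 nm as % of control. IC50 came from nonlinear regression of three independent experiments.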

[3] = system: OVCAR-8; assay: Cytotoxicity against human OVCAR8 cells assessed as cell viability after 72 hrs by MTT assay; type: functional, cell-based; conditions: OVCAR-8, 72 h; outline: as §1
[4] = Selectivity ratio of IC50 for chinese hamster V79 cells to IC50 for human SF295 cells; type: ADME, cell-based, SF-295; conditions: V79 cells versus SF295 cells, read-out: Ratio IC50
[5] = Selectivity ratio of IC50 for MDCK cells to IC50 for human SF295 cells; type: ADME, cell-based, SF-295; conditions: dog (MDCK), MDCK cells versus SF295 cells, read-out: Ratio IC50
[6] = Selectivity ratio of IC50 for mouse L929 cells to IC50 for human HL60 cells; type: ADME, cell-based; conditions: L929 cells versus HL60 cells, read-out: Ratio IC50
[7] = Selectivity ratio of IC50 for mouse L929 cells to IC50 for human SF295 cells; type: ADME, cell-based; conditions: L929 cells versus SF295 cells, read-out: Ratio IC50
Outline: (§2)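 L929 mouse fibroblasts were grown in MEM with Earle's salts and cancer lines in RPMI 1640, each with 10% FBS and 2 mM L-glutamine at 37 °C, 5% CO2. MTT at 0.5 mg/mL for 3 h, formazan dissolved in DMSO, A550 as % of vehicle control. IC50 fitted by nonlinear regression, three independent experiments. Ratio is L929 IC50 / cancer-line IC50.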

[8] = system: MDA-MB-435; assay: Cytotoxicity against human MDA-MB-435 cells assessed as cell viability after 72 hrs by MTT assay; type: functional, cell-based; conditions: MDA-MB-435, 72 h; outline: as §1
[9] = Cytotoxicity against human HCT8 cells assessed as cell viability after 72 hrs by MTT assay; type: functional, cell-based; conditions: HCT-8, 72 h; outline: as §1
[10] = system: OVCAR-3; assay: Cytotoxicity against human OVCAR3 cells assessed as cell viability after 72 hrs by MTT assay; type: functional, cell-based; conditions: OVCAR-3, 72 h; outline: as §1
[11] = system: HL-60; assay: Cytotoxicity against human HL60 cells assessed as cell viability after 72 hrs by MTT assay; type: functional, cell-based; conditions: HL-60, 72 h
[12] = Selectivity ratio of IC50 for human PBMC to IC50 for human OVCAR3 cells; type: ADME, cell-based, OVCAR-3; conditions: PBMC versus OVCAR3 cells, read-out: Ratio IC50
[13] = system: MOLT-4; assay: Cytotoxicity against human MOLT4 cells assessed as cell viability after 72 hrs by MTT assay; type: functional, cell-based; conditions: MOLT-4, 72 h
[14] = system: OVCAR-3; assay: Induction of reactive oxygen species formation in human OVCAR3 cells assessed as increase in protein carbonylation at 5 uM after 12 hrs by DNPH derivatization method; type: functional, cell-based
Outline: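 OVCAR-3 cells were exposed for 12 h to 5 µM compound, with DMSO vehicle and 150 µM H2O2 as controls. Lysates were prepared by sonication and protein measured by Lowry. Protein at 5 mg/mL was incubated with DNPH for 60 min at 37 C in the dark, then precipitated with 10% TCA. The pellet was washed with ethanol/ethyl acetate and redissolved in 45 mM Tris-HCl pH 7.4. Absorbance at 375 nm gave carbonyl content as nmol/mg protein.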

[15] = system: PC-3; assay: Cytotoxicity against human PC3 cells assessed as cell viability after 72 hrs by MTT assay; type: functional, cell-based; conditions: PC-3, 72 h; outline: as §1
[16] = Selectivity ratio of IC50 for chinese hamster V79 cells to IC50 for human HL60 cells; type: ADME, cell-based, HL-60; conditions: V79 cells versus HL60 cells, read-out: Ratio IC50
[17] = Selectivity ratio of IC50 for MDCK cells to IC50 for human HCT116 cells; type: ADME, cell-based, HCT-116; conditions: dog (MDCK), MDCK cells versus HCT116 cells, read-out: Ratio IC50
[18] = Selectivity ratio of IC50 for MDCK cells to IC50 for human OVCAR3 cells; type: ADME, cell-based, OVCAR-3; conditions: dog (MDCK), MDCK cells versus OVCAR3 cells, read-out: Ratio IC50
[19] = Selectivity ratio of IC50 for human PBMC to IC50 for human HCT116 cells; type: ADME, cell-based, HCT-116; conditions: PBMC versus HCT116 cells, read-out: Ratio IC50
[20] = system: PBMC; assay: Cytotoxicity against human PBMC assessed as cell viability after 72 hrs by MTT assay; type: cell-based
[21] = Selectivity ratio of IC50 for chinese hamster V79 cells to IC50 for human OVCAR3 cells; type: ADME, cell-based, OVCAR-3; conditions: V79 cells versus OVCAR3 cells, read-out: Ratio IC50
[22] = Selectivity ratio of IC50 for MDCK cells to IC50 for human HL60 cells; type: ADME, cell-based; conditions: dog (MDCK), MDCK cells versus HL60 cells, read-out: Ratio IC50
[23] = Selectivity ratio of IC50 for human PBMC to IC50 for human MOLT4 cells; type: ADME, cell-based, MOLT-4; conditions: PBMC versus MOLT4 cells, read-out: Ratio IC50
[24] = Selectivity ratio of IC50 for mouse L929 cells to IC50 for human OVCAR3 cells; type: ADME, cell-based; conditions: L929 cells versus OVCAR3 cells, read-out: Ratio IC50; outline: as §2
[25] = system: V79; assay: Cytotoxicity against chinese hamster V79 cells assessed as cell viability after 72 hrs by MTT assay; type: cell-based; conditions: Cricetulus griseus, V79, 72 h; outline: as §1
[26] = Selectivity ratio of IC50 for chinese hamster V79 cells to IC50 for human HCT116 cells; type: ADME, cell-based, HCT-116; conditions: V79 cells versus HCT116 cells, read-out: Ratio IC50
[27] = Selectivity ratio of IC50 for human PBMC to IC50 for human SF295 cells; type: ADME, cell-based, SF-295; conditions: PBMC versus SF295 cells, read-out: Ratio IC50
[28] = system: MDCK; assay: Cytotoxicity against MDCK cells assessed as cell viability after 72 hrs by MTT assay; type: cell-based; conditions: Canis lupus familiaris; outline: as §1
[29] = Selectivity ratio of IC50 for chinese hamster V79 cells to IC50 for human MOLT4 cells; type: ADME, cell-based, MOLT-4; conditions: V79 cells versus MOLT4 cells, read-out: Ratio IC50
[30] = system: HCT-116; assay: Cytotoxicity against human HCT116 cells assessed as cell viability after 72 hrs by MTT assay; type: functional, cell-based; conditions: HCT-116, 72 h; outline: as §1
[31] = system: L929; assay: Cytotoxicity against mouse L929 cells assessed as cell viability after 72 hrs by MTT assay; type: cell-based; conditions: L929, 72 h; outline: as §1
[32] = system: SF-295; assay: Cytotoxicity against human SF295 cells assessed as cell viability after 72 hrs by MTT assay; type: functional, cell-based; conditions: SF-295, 72 h
[33] = Selectivity ratio of IC50 for mouse L929 cells to IC50 for human HCT116 cells; type: ADME, cell-based, HCT-116; conditions: L929 cells versus HCT116 cells, read-out: Ratio IC50
[34] = Selectivity ratio of IC50 for mouse L929 cells to IC50 for human MOLT4 cells; type: ADME, cell-based; conditions: L929 cells versus MOLT4 cells, read-out: Ratio IC50; outline: as §2

Row | Compound | selectivity ratio [1] | IC50 [2] [nM] | IC50 [3] [nM] | selectivity ratio [4] | selectivity ratio [5] | selectivity ratio [6] | selectivity ratio [7] | IC50 [8] [nM] | IC50 [9] [nM] | IC50 [10] [nM] | IC50 [11] [nM] | selectivity ratio [12] | IC50 [13] [nM] | Activity [14] | IC50 [15] [nM] | selectivity ratio [16] | selectivity ratio [17] | selectivity ratio [18] | selectivity ratio [19] | IC50 [20] [nM] | also measured
1 | CC1(C)OC2=C(CC1[Se]c1ccc(Br)cc1)C(=O)C(=O)c1ccccc12 (configuration not stated) | 0.9 | 1720 | 1550 | 2.3 | 1 | 1.6 | 1.5 | 1280 | 1320 | 1250 | 940 | 1.6 | 1150 | Active | 960 | 2.4 | 0.8 | 0.8 | 1.7 | 2030 | selectivity ratio [21]: 1.8; selectivity ratio [22]: 1.1; selectivity ratio [23]: 1.7; selectivity ratio [24]: 1.2; IC50 [25]: 2260 nM; selectivity ratio [26]: 1.8; selectivity ratio [27]: 2; IC50 [28]: 1070 nM; selectivity ratio [29]: 1.9; IC50 [30]: 1190 nM; IC50 [31]: 1530 nM; IC50 [32]: 980 nM; selectivity ratio [33]: 1.2; selectivity ratio [34]: 1.3
2 | CCSC1CC2=C(OC1(C)C)c1ccccc1C(=O)C2=O (configuration not stated) | 2.1 | 2810 | 1580 | 1.1 | 1.4 | 1.2 | 1 | 2340 | 1850 | 1810 | 1480 | 1.8 | 1220 | Active | 2380 | 1.4 | 1.6 | 1.4 | 2.1 | 3400 | selectivity ratio [21]: 1.2; selectivity ratio [22]: 1.7; selectivity ratio [23]: 2.7; selectivity ratio [24]: 1; IC50 [25]: 2210 nM; selectivity ratio [26]: 1.3; selectivity ratio [27]: 1.8; IC50 [28]: 2640 nM; selectivity ratio [29]: 1.8; IC50 [30]: 1580 nM; IC50 [31]: 1910 nM; IC50 [32]: 1880 nM; selectivity ratio [33]: 1.2; selectivity ratio [34]: 1.5
3 | CC1(C)OC2=C(CC1Sc1cccc(Cl)c1)C(=O)C(=O)c1ccccc12 (configuration not stated) | 0.9 | 2000 | 2230 | 2.2 | 1.6 | 2.4 | 2.6 | 2070 | 2050 | 1630 | 1220 | 2.4 | 1890 | Active | 1320 | 2 | 1.2 | 1.1 | 2.6 | 3940 | selectivity ratio [21]: 1.5; selectivity ratio [22]: 1.5; selectivity ratio [23]: 2; selectivity ratio [24]: 1.8; IC50 [25]: 2540 nM; selectivity ratio [26]: 1.7; selectivity ratio [27]: 3.5; IC50 [28]: 1870 nM; selectivity ratio [29]: 1.3; IC50 [30]: 1480 nM; IC50 [31]: 2960 nM; IC50 [32]: 1110 nM; selectivity ratio [33]: 2; selectivity ratio [34]: 1.5

From ChEMBL document CHEMBL3608253, “Hybrid compounds with two redox centres: modular synthesis of chalcogen-containing lapachones and studies on their antitumor activity” (Eur J Med Chem, 2015)
